Experimental findings from article PMC8116641 (Archives of Virology, 2021) are described below.

Entries after “also recorded” stand apart in the source; their conditions may differ. Like-named read-outs stand apart in the source and are kept apart here.

For data set [1], the target named is receptor-binding activity of viral HA of influenza A virus PR8 (H1N1) (Influenza A virus, UniProt P03452). The data set is classed as biochemical.
For data set [2], the system named is influenza A virus PR8 (H1N1). Type of data set: cell-based.
Data set [3] can be described thus: Cytotoxicity assay, microtetrazolium test. The conditions noted are these: dog, MDCK cells. Type of data set: cell-based. Put shortly: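 MDCK cells were exposed for 48 h at 36°C in 5% CO2 to threefold serial dilutions of test compound in MEM, in triplicate. After two PBS washes, cells were incubated for 1 h with MTT ([…] in PBS). The formazan was dissolved in DMSO and OD was read at 535 nm. OD was plotted against concentration to calculate CC50.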

The test system of data set [4] is influenza A virus A/California/07/09 (H1N1)pdm09 (Cal (H1N1)pdm09). The data set can be described thus: microbe, parasite or virus in culture. Type of data set: cell-based. As to conditions: for IC50: read-out: IC50 (50% inhibitory concentration).
In data set [5] the test system is influenza A virus A/Puerto Rico/8/34 (H1N1) (PR8 (H1N1)). The data set can be described thus: microbe, parasite or virus in culture. Type of data set: cell-based. The conditions noted are these: for IC50: Influenza A virus, H1N1|PR8, MDCK, read-out: IC50 (50% virus-inhibiting concentration).
For data set [6], the system named is influenza A viruses (H1, H1pdm09, and H3 subtypes). The data set can be described thus: microbe, parasite or virus in culture. Type of data set: cell-based. The conditions noted are these: read-out: IC50 value (depending on the virus).
Data set [7] concerns influenza A virus A/Aichi/2/68 (H3N2) (Aichi (H3N2)). The data set can be described thus: microbe, parasite or virus in culture. As to conditions: for IC50: read-out: IC50 (50% inhibitory concentration). Type of data set: cell-based.

Chain of receptor-binding activity of viral HA of influenza A virus PR8 (H1N1) (P03452 18-343 limits assumed): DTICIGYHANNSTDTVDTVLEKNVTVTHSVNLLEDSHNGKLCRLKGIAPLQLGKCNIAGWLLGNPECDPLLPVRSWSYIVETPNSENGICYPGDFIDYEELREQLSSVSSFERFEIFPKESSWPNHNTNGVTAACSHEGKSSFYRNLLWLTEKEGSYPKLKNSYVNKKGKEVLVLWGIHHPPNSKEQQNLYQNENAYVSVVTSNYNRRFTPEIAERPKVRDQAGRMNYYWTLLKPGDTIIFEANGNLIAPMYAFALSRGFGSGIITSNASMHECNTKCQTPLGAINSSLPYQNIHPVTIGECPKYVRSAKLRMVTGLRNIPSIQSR
Chain of receptor-binding activity of viral HA of influenza A virus PR8 (H1N1) (P03452 344-565 limits assumed): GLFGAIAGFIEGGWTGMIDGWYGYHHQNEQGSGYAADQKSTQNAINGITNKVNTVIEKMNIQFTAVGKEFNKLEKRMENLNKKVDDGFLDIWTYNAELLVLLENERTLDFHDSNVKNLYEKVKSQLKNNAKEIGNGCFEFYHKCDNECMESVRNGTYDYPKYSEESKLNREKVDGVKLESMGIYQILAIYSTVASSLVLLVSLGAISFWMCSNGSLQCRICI

Turning to `CC1(C)[C@H]2CC[C@]1(C)[C@H](OC(=O)C[N+](C)(C)C)C2.[I-]` [10a, N,N,N-Trimethyl-2-oxo-2-((1S,2R,4S)-1,7,7-trimethylbicyclo[2.2.1]heptan-2-yloxy)ethanaminium iodide], the “Effect on hemagglutination titer of the virus” value in data set [1] was “did not change this value”. Besides, the “Infectious activity of the virus when compound is added late” value in data set [2] is recorded as “not statistically different from the control values”. Further, in data set [2], the “Time of addition at which the compound is most effective” value is “most effective when added at the early stages of the viral life cycle; also recorded: most effective when added within 0–2 hours after infection”. In addition, it took 1310 ± 126 µM to reach half-maximal cytotoxicity in data set [3] (CC50 at 48 h). Besides, the entries for the “SI (selectivity index, CC50/IC50)” value in data set [4], in data set [5] and in data set [7] were 78, 546 and 142, respectively. For the same compound, the IC50 in data set [4] (Influenza A virus, H1N1, MDCK) was 16.9 µM; in data set [4], 16.8 ± 3.1 µM; in data set [5], 2.4 ± 0.4 µM; in data set [6], 2.4 to 16.8 µM; in data set [7] it was 9.2 ± 1.3 µM.

`CC1(C)[C@H]2CC[C@]1(C)[C@H](OC(=O)CCC[N+](C)(C)C)C2` [10c, N,N,N-Trimethyl-4-oxo-4-((1S,2R,4S)-1,7,7-trimethylbicyclo[2.2.1]heptan-2-yloxy)butan-1-aminium iodide]: the CC50 at 48 h in data set [3] stood at 264 ± 15 µM. Also, in data set [5], the IC50 was over 117 µM.

`CC[N+](C)(CC)CC(=O)O[C@H]1C[C@@H]2CC[C@@]1(C)C2(C)C.[I-]` [11a, N,N-Diethyl-N-methyl-2-oxo-2-((1S,2S,4S)-1,7,7-trimethylbicyclo[2.2.1]heptan-2-yloxy)ethanaminium iodide] displayed a CC50 at 48 h in data set [3] of 850 ± 38 µM. Also, in data set [5], the “SI (selectivity index, CC50/IC50)” value was found to be 3 and the IC50 amounted to 316 ± 40 µM.

`CC[N+](C)(CC)CCC(=O)O[C@H]1C[C@@H]2CC[C@@]1(C)C2(C)C` [11b, N,N-Diethyl-N-methyl-3-oxo-3-((1S,2S,4S)-1,7,7-trimethylbicyclo[2.2.1]heptan-2-yloxy)propan-1-aminium iodide] showed a CC50 at 48 h in data set [3] of 69 ± 6 µM. Besides, the IC50 in data set [5] is over 37 µM.

Turning to `NC12CC3CC(CC(C3)C1)C2` [Amantadine, reference compound], the CC50 at 48 h in data set [3] was 284 ± 21 µM. In data set [5], the “SI (selectivity index, CC50/IC50)” value came to 4 and the IC50 was determined as 64.2 ± 4.7 µM.

In data set [3], `CC(N)C1C[C@@H]2CC[C@H]1C2` (stereo partly drawn) [Deitiforine, reference compound] came in with a half-maximal cytotoxic concentration (CC50) at 48 h of 1270 ± 81 µM.

The compound `NC(=O)c1ncn([C@@H]2O[C@H](CO)[C@@H](O)[C@H]2O)n1` [Ribavirin, reference compound] had a 50% cytotoxic concentration (CC50) at 48 h in data set [3] of over 2000 µM. The “SI (selectivity index, CC50/IC50)” value in data set [4] was 61; in data set [5] it was over 81; in data set [7], 52. For the same compound, the IC50 in data set [4] (Influenza A virus, H1N1, MDCK) is 35 ± 4.6 µM; in data set [5] it was 24.6 µM; in data set [7] (Influenza A virus, H3N2, MDCK) it was 41 ± 3.9 µM.

In data set [3], `CC(N)C12CC3CC(CC(C3)C1)C2` (stereo not drawn) [Rimantadine, reference compound] had a CC50 at 48 h of 335 ± 27 µM. In data set [5], the “SI (selectivity index, CC50/IC50)” value came to 5 and the IC50 is 67 ± 4.9 µM.

For `CC1(C)[C@@H]2CC[C@@]1(C)/C(=N/CC[N+](C)(C)C)C2.[I-]` [compound 6, N,N,N-Trimethyl-2-((E)-((1R,4R)-1,7,7-trimethylbicyclo[2.2.1]heptan-2-ylidene)amino)ethanaminium iodide], the CC50 at 48 h in data set [3] was over 2100 µM. For the same compound, in data set [5], the “SI (selectivity index, CC50/IC50)” value is over 18 and the IC50 came out at 115 ± 10 µM.

`CC1(C)[C@@H]2CC[C@@]1(C)/C(=N/CCC[N+](C)(C)C)C2.[I-]` [compound 7, N,N,N-Trimethyl-3-((E)-((1R,4R)-1,7,7-trimethylbicyclo[2.2.1]heptan-2-ylidene)amino)propan-1-aminium iodide] gave a CC50 at 48 h in data set [3] of over 1990 µM. Further, in data set [5], the “SI (selectivity index, CC50/IC50)” value is over 14 and the IC50 was 144 ± 12 µM.

The term CC50 denotes the concentration that lowers cell viability or growth by half. Low values mean harm at low concentration, high ones better tolerance by the cells.
